Bioassay records from PubChem.
This is a sample that favours compounds with a hit; in the whole collection about 1.9% have one here.
CHRM4 antagonist: blocks acetylcholine activation of human M4 receptor; CHO-hM4 cells, ACh EC80, Fluo-8 calcium fluorescence; AID 624125; P08173; inhibition, % at 3 µM; actives 0.73% (n = 360,000);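 active = inhibition above its plate's cutoff, the mean inhibition of sample wells plus 3 SD, cut at about 27% in these data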;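 also: 0% = acetylcholine EC80 with DMSO and 100% = DMSO without agonist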
Target sequence (P08173 whole entry, looked up): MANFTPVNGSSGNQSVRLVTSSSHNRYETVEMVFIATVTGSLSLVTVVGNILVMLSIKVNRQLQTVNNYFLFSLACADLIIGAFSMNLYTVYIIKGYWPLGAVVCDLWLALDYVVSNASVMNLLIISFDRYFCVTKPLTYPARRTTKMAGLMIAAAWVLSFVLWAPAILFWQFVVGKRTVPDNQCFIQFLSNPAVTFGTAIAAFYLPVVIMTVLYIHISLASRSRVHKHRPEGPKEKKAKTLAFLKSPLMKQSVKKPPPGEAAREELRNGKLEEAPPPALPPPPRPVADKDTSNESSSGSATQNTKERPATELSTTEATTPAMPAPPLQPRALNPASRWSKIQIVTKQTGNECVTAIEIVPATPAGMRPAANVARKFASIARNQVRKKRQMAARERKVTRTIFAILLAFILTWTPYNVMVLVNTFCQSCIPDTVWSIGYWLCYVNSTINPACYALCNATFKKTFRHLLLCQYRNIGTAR
M4 PAM: CHRM4 positive allosteric modulation | activation, % at 3 µM | CHO-K1 hM4/Gqi5, Fluo-8 calcium fluorescence, ACh EC20; 0% = ACh EC20, 100% = maximal ACh | P08173 | actives 0.4% (n = 360,000) | AID 624126;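 active = activation above its plate's cutoff, the mean activation of sample wells plus 3 SD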
M5 PAM: positive allosteric modulators of human muscarinic M5 receptor; AID 624038; activation, % at 3 µM; P08912; CHO-K1 hM5, Fluo-8 calcium, ACh EC20 PAM; 0% = ACh EC20, 100% = ACh EC100; actives 0.3% (n = 360,000);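 active = activation above the run cutoff, the mean activation of all test compounds plus 3 SD, cut at about 18% in these data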
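Assay system – human M5 receptor in CHO-K1 cells · Read-out – % activation, ACh-normalized · Technique – Fluo-8 calcium fluorescence · Dosing – single-point, 3 µM nominal · Incubation – Fluo-8 loading 80 min at 37 °C plus 30 min room temperature · Repeats – singlicate, one well per test compound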
CHRM5 agonist: agonists of human muscarinic M5 receptor (CHRM5); P08912; CHO-K1 hM5 cells, Fluo-8 calcium fluorescence; 0% DMSO wells, 100% maximal acetylcholine response; activation, % at 3 µM; actives 0.19% (n = 360,000); AID 624037;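 active = activation above the run's mean over test compounds plus 3 SD, cut at about 23% in these data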;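 also: signal is peak over basal fluorescence ratio across the kinetic read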
M4 ag: agonists of human muscarinic M4 receptor (CHRM4); CHO-K1 hM4/Gqi5, Fluo-8 calcium fluorescence; vehicle 0%, full acetylcholine response 100%; activation, % at 3 µM; actives 0.14% (n = 360,000); AID 624127;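 active = activation above the run mean over all test wells plus 3 SD, cut at about 32% in these data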;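 also: peak over basal fluorescence ratio per well then scaled between controls; 0% = DMSO wells and 100% = acetylcholine at EC100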
CHRM5 antagonist: blocks acetylcholine activation of human M5 receptor; inhibition, % at 3 µM; actives 0.59% (n = 360,000); CHO-hM5 cells, Fluo-8 calcium fluorescence, ACh EC80;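 active = inhibition above a per-plate cutoff, the mean of that plate's test compounds plus 3 SD, cut at about 27% in these data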;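 also: 0% = acetylcholine EC80 with DMSO and 100% = DMSO without agonist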
Active calls of the source: *.

SMILES	CHRM4 antagonist	M4 PAM	M5 PAM	CHRM5 agonist	M4 ag	CHRM5 antagonist
COC(=O)C1=C(c2ccccc2)C[C@@H]2CC[C@H]1N2C(=O)NCc1ccc(F)cc1	46.8*	-14.3	-18.9	-11.0	-1.1	11.5
COC(=O)C1=CO[C@@H](C)[C@@H]2CN(CCc3c[nH]c4ccccc34)CC[C@H]12	25.5	-14.1	-24.4	-4.8	1.1	49.5*
CCOC(=O)[C@]12Cc3ccc(C)cc3[C@H]1N(C1CCCCC1)C(=O)c1cc(OC)ccc12	21.3	4.7	16.0	17.8	-2.3	3.9
O=C(Nc1cccc(C(F)(F)F)c1)OC1CN2CCC1CC2 (configuration not stated)	43.3*	-15.8	-17.5	-6.5	2.5	69.8*
O=C(CCCc1ccc(N(CCCl)CCCl)cc1)NCc1ccccc1	-5.0	-0.4	-1.1	3.9	0.6	14.4
COc1cccc(NP2(=O)OCC(C)([N+](=O)[O-])CO2)c1 (configuration not stated)	-1.0	-0.5	2.7	5.1	0.9	-1.2
CC(C)C[C@@H]1COc2cc(N3CCN(C)CC3)ccc2S(=O)(=O)N1	3.2	1.0	5.4	1.7	0.9	-8.9
CCN(CC)CCC(=O)O[C@H]1CC[C@]2(C)C3CC[C@@]4(C)C(CC[C@]4(C)O)C3CC[C@H]2C1 (some centres not stated)	27.7*	-10.5	-36.7	0.6	29.5	26.8
c1ccc2c(c1)CN(Cc1ccc3c(c1)OCO3)Cc1cnnn1-2	-12.1	4.4	-1.0	-1.9	0.1	1.9
